Results reported in ChEMBL document CHEMBL3352175, “2',6'-Dihalostyrylanilines, pyridines, and pyrimidines for the inhibition of the catalytic subunit of methionine S-adenosyltransferase-2” (J Med Chem, 2014).
Active and inactive are the calls of the source. The calls are words filed in the database; no cut-off is given here.

How the values were obtained:
[1] = Antiproliferative activity against human LS 174T cells by cell viability analyzer; format: functional, cell-based; settings: LS174T
Method in brief: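 LS174T colon cancer cells seeded at 3 × 10^4 cells/mL, treated next day with compounds at 1–300 nM (freshly made DMSO stocks diluted in buffer). Proliferation read by automated cell viability counting. Triplicate at each concentration; IC50 from concentration–response curves by nonlinear regression one-site fit.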

[2] = biological target: S-adenosylmethionine synthase isoform type-2 (Homo sapiens) (UniProt P31153); assay: Inhibition of recombinant His-tagged MAT2A (unknown origin) using L-methionine and ATP at 30 uM
Sequence of S-adenosylmethionine synthase isoform type-2 (Homo sapiens) (P31153 whole entry, looked up, canonical isoform): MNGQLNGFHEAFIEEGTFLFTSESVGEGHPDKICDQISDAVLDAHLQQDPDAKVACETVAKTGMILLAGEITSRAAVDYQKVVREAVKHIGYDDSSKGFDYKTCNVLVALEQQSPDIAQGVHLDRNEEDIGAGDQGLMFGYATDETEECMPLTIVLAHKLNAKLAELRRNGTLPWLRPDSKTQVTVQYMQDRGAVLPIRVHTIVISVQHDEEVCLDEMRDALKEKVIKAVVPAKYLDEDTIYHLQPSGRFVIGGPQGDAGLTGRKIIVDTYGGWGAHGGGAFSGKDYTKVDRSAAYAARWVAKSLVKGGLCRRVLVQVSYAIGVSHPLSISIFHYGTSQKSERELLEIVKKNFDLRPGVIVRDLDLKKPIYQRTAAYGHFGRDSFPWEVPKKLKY
Method in brief: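 Purified His-tagged MAT2A holoenzyme (3 μg) preincubated with compound (30 μM final) 10 min at room temperature, then given L-methionine (50 μM) and ATP (50 μM) in 50 mM Tris pH 8.0, 50 mM KCl, MgCl2; 25 min at room temperature. Released Pi measured by malachite green absorbance at 635 nm; triplicate; activity expressed relative to reference lead.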

[3] = biological target: Voltage-gated inwardly rectifying potassium channel KCNH2 (Homo sapiens, UniProt Q12809); assay: Inhibition of human ERG over-expressed in HEK293 cell membrane by [3H]dofetilide binding assay; format: cell membranes
Sequence of Voltage-gated inwardly rectifying potassium channel KCNH2 (Q12809 whole entry): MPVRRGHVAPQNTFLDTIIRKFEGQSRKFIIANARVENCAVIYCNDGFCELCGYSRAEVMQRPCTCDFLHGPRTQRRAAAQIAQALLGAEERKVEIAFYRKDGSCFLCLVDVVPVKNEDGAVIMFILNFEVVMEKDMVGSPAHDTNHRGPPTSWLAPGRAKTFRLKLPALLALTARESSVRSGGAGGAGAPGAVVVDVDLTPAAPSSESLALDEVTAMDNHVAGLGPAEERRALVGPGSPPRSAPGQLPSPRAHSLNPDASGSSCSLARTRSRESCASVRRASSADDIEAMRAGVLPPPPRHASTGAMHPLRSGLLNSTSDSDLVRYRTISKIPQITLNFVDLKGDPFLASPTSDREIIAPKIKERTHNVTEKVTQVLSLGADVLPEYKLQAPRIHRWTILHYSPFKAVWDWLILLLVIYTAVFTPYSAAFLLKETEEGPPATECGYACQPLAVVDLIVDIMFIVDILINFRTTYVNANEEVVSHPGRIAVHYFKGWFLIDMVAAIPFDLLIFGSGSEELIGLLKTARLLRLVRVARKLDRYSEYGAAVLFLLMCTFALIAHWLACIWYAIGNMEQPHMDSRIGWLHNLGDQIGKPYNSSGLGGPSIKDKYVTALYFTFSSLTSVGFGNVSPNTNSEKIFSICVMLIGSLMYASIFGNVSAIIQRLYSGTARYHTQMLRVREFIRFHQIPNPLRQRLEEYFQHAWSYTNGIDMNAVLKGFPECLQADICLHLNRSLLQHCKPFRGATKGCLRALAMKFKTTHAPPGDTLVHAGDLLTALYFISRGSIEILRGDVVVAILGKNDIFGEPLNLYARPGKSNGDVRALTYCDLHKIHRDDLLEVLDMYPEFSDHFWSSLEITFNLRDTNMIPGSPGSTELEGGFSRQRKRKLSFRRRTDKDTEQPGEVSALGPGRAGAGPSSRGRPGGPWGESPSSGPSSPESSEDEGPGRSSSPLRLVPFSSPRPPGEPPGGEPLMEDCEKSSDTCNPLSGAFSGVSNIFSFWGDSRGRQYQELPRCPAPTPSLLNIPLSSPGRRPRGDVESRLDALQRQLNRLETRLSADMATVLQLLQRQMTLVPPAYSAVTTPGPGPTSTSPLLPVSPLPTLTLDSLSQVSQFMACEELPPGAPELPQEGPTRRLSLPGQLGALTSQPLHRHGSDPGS

[4] = Ratio of IC50 for human ERG to IC50 for inhibition of human LS174T cell proliferation

SMILES	IC50 [1] [nM]	inhibition [2]	IC50 [3] [nM]	Ratio IC50 [4]
CNc1ccc(/C=C/c2c(F)cccc2F)cc1	7.6	Active	49100	6500
CN(C)c1ccc(/C=C/c2c(Cl)cccc2Cl)cn1	30.1	Active	–	–
CNc1ncc(/C=C/c2c(F)cccc2F)cn1	> 200	Active	–	–
CNc1ccc(/C=C/c2c(F)cccc2Cl)cn1	4	Active	19900	5000
CN(C)c1ccc(/C=C/c2c(F)cccc2Cl)cn1	4.7	Active	59500	12700
CN(C)c1ncc(/C=C/c2c(F)cccc2Cl)cn1	> 200	–	–	–
CCNc1ccc(/C=C/c2c(F)cccc2F)cn1	31.3	–	–	–
CNc1ccc(/C=C/c2c(F)cccc2Cl)cc1	7.6	Active	49800	6600
CN(C)c1ccc(/C=C/c2c(Cl)cccc2Cl)nc1	59.5	Active	–	–
CN(C)c1ccc(/C=C/c2c(F)cccc2Cl)cc1	19.2	Active	–	–
CNc1ncc(/C=C/c2c(Cl)cccc2Cl)cn1	> 200	–	–	–
CN(C)c1ncc(/C=C/c2c(Cl)cccc2Cl)cn1	> 200	–	–	–
CCNc1ccc(/C=C/c2c(F)cccc2F)cc1	200	–	–	–
CNc1ccc(/C=C/c2c(Cl)cccc2Cl)cn1	19.6	–	–	–
CN(C)c1ccc(/C=C/c2c(F)cccc2Cl)nc1	20.4	Active	20700	1000
CN(C)c1ccc(/C=C/c2c(F)cccc2F)nc1	57.9	Active	21100	400
CCNc1ncc(/C=C/c2c(F)cccc2F)cn1	> 200	–	–	–
CN(C)c1ncc(/C=C/c2c(F)cccc2F)cn1	> 200	Active	40500	500
CN(C)c1ccc(/C=C/c2c(F)cccc2F)cn1	13.3	Active	–	–
CNc1ccc(/C=C/c2c(Cl)cccc2Cl)cc1	50.1	Active	–	–
CNc1ccc(/C=C/c2c(F)cccc2F)cn1	30.1	–	–	–
CNc1ncc(/C=C/c2c(F)cccc2Cl)cn1	> 200	–	–	–
CN(C)c1ccc(/C=C/c2c(F)cccc2F)cc1	26.9	Active	–	–
CN(C)c1ccc(/C=C/c2c(Cl)cccc2Cl)cc1	214	Active	–	–
